Diaph inh CS: diaphorase inhibition or chemical oxidation counter-screen | 0.69% of 190,000 active | inhibition, % at 20 µM | AID 1217 | diaphorase resazurin-to-resorufin fluorescence, NADH, 16 min; bacterial (C. kluyveri) enzyme, not human;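 active = primary screen inhibition at 20 µM above a set limit, cut at about 50% in these data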;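 also: plate controls were DMSO with full reaction for no effect and wells lacking NADH for full effect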
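Assay system: diaphorase enzyme from Clostridium kluyveri; Input: enzyme working solution with 0.14 U/mL diaphorase; Timing: 16 min at room temperature; Technique: resorufin fluorescence, excitation 544 nm, emission 590 nm; Benchmarks: positive control minus NADH, DMSO neutral control.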
Diaph act CS: diaphorase activation or chemical reduction counter-screen | Diaphorase/resazurin coupled assay, resorufin fluorescence, 16 min; active compounds read high; 1 = vehicle wells, 0 = NADH-free wells | activation factor at 20 µM | 0.005% of 190,000 active | AID 1229;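 active = diaphorase activity raised at least twofold by the compound at 20 µM; inactive = activation factor below 2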
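Material: purified diaphorase enzyme from Clostridium kluyveri / Medium: HEPES pH 7.4 buffer with MgCl2 and Tween 20 / Schedule: enzyme reaction of 16 min at room temperature / Measured by: resorufin fluorescence, excitation 544 nm, emission 590 nm / Evaluation: rise in resorufin formation, marking diaphorase activation or chemical reduction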
KCC2 mod: modulates chloride dependent transport by human KCC2. KCC2 cells, thallium flux FluoZin-2 fluorescence. Q9H2X9. B-score of Tl+ flux slope (higher = more flux/activation; lower = inhibition) at 10 µM. AID 1456. 2.2% of 190,000 active;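 active = thallium flux slope and its plate-corrected score both differing from the plate sample mean at a set confidence after two filtering rounds, in either direction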;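 also: slope of fluorescence scaled to starting intensity during 10 to 20 s after thallium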
Lmaj promast: Leishmania major promastigote growth inhibition. Leishmania major promastigotes, resazurin fluorescence viability. inhibition, % at 10 µM. 9% of 200,000 active. AID 1063; in the data active = inhibition above about 50%;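 also: promastigotes grown with compound for 44 hours at 28 °C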
ROMK mod: human ROMK K+ channel modulation, primary screen; AID 1918; Tet-inducible ROMK, thallium flux fluorescence; actives lie on both sides; P48048; 2% of 130,000 active; B-score at 10 µM;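 active = signal ratio slope over the read window, or its plate-corrected B-score, at least 3 SD from the plate mean, either direction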;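 also: B-score of the F/F0 ratio slope over 7 to 12 s after thallium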
Target sequence (P48048 whole entry, looked up): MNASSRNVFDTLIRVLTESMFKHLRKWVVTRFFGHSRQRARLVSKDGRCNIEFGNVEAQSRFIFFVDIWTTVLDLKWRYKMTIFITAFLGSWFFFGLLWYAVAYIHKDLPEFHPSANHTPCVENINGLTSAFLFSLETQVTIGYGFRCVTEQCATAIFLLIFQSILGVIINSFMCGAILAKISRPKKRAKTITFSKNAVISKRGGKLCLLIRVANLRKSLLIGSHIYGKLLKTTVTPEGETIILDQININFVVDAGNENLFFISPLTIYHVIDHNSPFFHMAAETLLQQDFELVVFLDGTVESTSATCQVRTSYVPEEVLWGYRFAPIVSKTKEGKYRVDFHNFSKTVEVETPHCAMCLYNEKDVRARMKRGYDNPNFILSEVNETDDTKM
WT yeast gro inh: growth inhibition of WT yeast, mitochondrial fusion screen. mitochondrial fusion phenotypic screen, WT strain. 2.1% of 190,000 active. AID 1362. inhibition, % at 10 µM; in the data active = inhibition above about 58%; tested in S. cerevisiae
* = called active by the depositor; . = no result shown. In the library only some 12% were active in any assay of this set; here they are far more common.

SMILES | Diaph inh CS | Diaph act CS | KCC2 mod | Lmaj promast | ROMK mod | WT yeast gro inh
CC(NC(=O)c1ccccc1)c1ccc(Br)cc1 (stereo not drawn) | 9 | 0.9 | 0.82 | 55* | 0.031 | -16
COc1ccccc1OCC(=O)N/N=C1\CCCCc2ccccc21 | . | . | -2.6 | . | . | .
O=C(Nc1cccc(S(=O)(=O)N2CCOCC2)c1)c1ccc2ccccc2n1 | . | . | -0.2 | . | . | .
O=c1[nH][nH]c(-c2ccccc2O)c1C(C[N+](=O)[O-])c1cccc(Cl)c1 (stereo not drawn) | 18 | 0.8 | 0.14 | 100* | -0.14 | -9
Cc1ccc(-c2cc(C(=O)N/N=C/c3c(C)nn(C)c3C)c3ccccc3n2)cc1C | 14 | 0.9 | 0.084 | 82* | 1.9 | 11
CC(=O)Nc1ccc(N2CCc3c(C)c(C#N)c4nc5ccccc5n4c32)cc1 | 25 | 0.8 | 0.48 | 36 | 0.73 | 5
O=C(N1CCN(c2cccc(Cl)c2)CC1)C1(c2cccs2)CCOCC1 | 20 | 0.8 | -0.73 | 10 | . | 7
Cc1ccccc1NC(=S)N(CCc1c(C)[nH]c2ccc(F)cc12)Cc1cccnc1 | 9 | 0.9 | 0.87 | 100* | -0.055 | -12
COc1ccc(CCNC(=O)c2cccc(S(=O)(=O)N3CCCCC3)c2)cc1 | 21 | 0.8 | 1.2 | 6 | 0.4 | -3
O=C(COc1ccc2ccccc2c1)N1CCN(C(=O)c2ccco2)CC1 | 5 | 0.9 | 0.37 | 4 | -1.5 | 1
CCNC(=S)N(Cc1cc2c(C)ccc(C)c2[nH]c1=O)C1CCCC1 | 25 | 0.7 | -1.8 | 67* | -0.54 | -9
Nc1ccc(N2CCN(c3ccc(Cl)c(Cl)c3)CC2)cc1 | 19 | 0.8 | -1.6 | 98* | 0.65 | 47
CC(=O)N1C(O)CC(C)N1c1ccccc1 (stereo not drawn) | -8 | 1.1 | 0.16 | -6 | 0.66 | 1
COc1ccc(-c2nn(C)c(=O)c3ccccc23)cc1NC(=O)Cn1nc(-c2ccccc2)c2ccccc2c1=O | 17 | 0.8 | -1.2 | 65* | . | 6
CCOc1ccc(NC(=O)Nc2cc(OCC(F)(F)F)cc(OCC(F)(F)F)c2)cc1 | 8 | 0.9 | 1.3 | 14 | . | 4
CCCN(CCC)C(=O)CC(c1ccccc1)c1cc(Br)ccc1O (stereo not drawn) | 30 | 0.7 | . | 30 | -0.52 | 76*
CCOC(=O)c1c(-c2ccccc2)csc1NC(=O)c1ccc(S(=O)(=O)N2CC(C)OC(C)C2)cc1 (stereo not drawn) | 19 | 0.8 | . | 18 | . | -10
O=c1cc(N2CCCCC2)c(-c2ccccc2)nn1Cc1ccccc1 | 12 | 0.9 | -0.69 | 13 | -3.1* | 76*
O=C(N/N=C\c1ccc2c(c1)OCO2)c1ccc(Cn2cc(Br)c([N+](=O)[O-])n2)o1 | 16 | 0.8 | 0.0037 | 83* | 0.0012 | 0
Cc1cc(C(=O)NNC(=O)c2nn(C)c(=O)c3ccccc23)c(C)o1 | 13 | 0.9 | 0.69 | 65* | 0.77 | 8
COc1ccc(S(=O)(=O)N2CCN(C3Cc4ccccc4C3)CC2)cc1 | 11 | 0.9 | 0.65 | 97* | . | -2
CN(C)CCCN(Cc1ccccc1)C(=S)Nc1ccc(OC(F)F)cc1 | 6 | 0.9 | 0.098 | 99* | . | 1
CC(C)c1onc(C(=O)N2CCOCC2)c1[N+](=O)[O-] | -3 | 1 | 0.81 | 9 | -0.87 | 6
CC(C)(C)c1ccc(OCC(=O)N2CCCCCC2)c(Br)c1 | 12 | 0.9 | -0.2 | 27 | -1.7 | 68*
COC(=O)c1ccc(CO/N=C/c2ccc(OC)cc2)o1 | 8 | 0.9 | -0.048 | 1 | . | 24
CCN(CC)C(=O)c1ccccc1NS(C)(=O)=O | 74* | 0.3 | 0.2 | 1 | -0.2 | -12
Cc1c(NC(=O)/C(C#N)=C/c2ccc(-c3cc(Cl)ccc3Cl)o2)c(=O)n(-c2ccccc2)n1C | 15 | 0.8 | -0.48 | 8 | . | 2
CC1CCCCC1n1c(=S)[nH]c2ccccc2c1=O (stereo not drawn) | 27 | 0.7 | 187* | 24 | . | 76*
CCN(CCO)Cc1csc2cccc(Br)c12 | 12 | 0.9 | 0.15 | 0 | 0.29 | -7

Compound activity (PubChem)
